The values that follow come from ChEMBL document CHEMBL3352329, “Antifungal activity of resveratrol derivatives against Candida species” (2014).

For test [1], the system named is Candida albicans. In words: Antifungal activity against Candida albicans SC5314 ATCC MYA-2876 assessed as growth inhibition at 300 ug/ml after 48 hrs by broth microdilution method. Type of test: functional, organism-based. The method, boiled down:
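Broth microdilution in RPMI AutoMod medium against SC5314, tested up to 300 μg/mL, the highest concentration used. Inoculum from a 0.5 McFarland suspension (10^6 cfu/mL). Incubated 48 h at 32 °C, growth read as OD at 630 nm. Activity judged as 95% growth inhibition versus control. Two independent experiments, each in triplicate.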
On the technique in general: In broth dilution the organism is exposed to a series of concentrations in liquid medium.

The test system of another test is Pichia kudriavzevii. In words: Antifungal activity against Candida krusei ATCC 6258 assessed as growth inhibition after 48 hrs by broth microdilution method. Type of test: functional. The following applies: ATCC 6258, 48 h. The method, boiled down:
(§1)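 CLSI broth microdilution with serial 2-fold dilutions in RPMI AutoMod medium. Inoculum from a 0.5 McFarland suspension (10^6 cfu/mL). Plates incubated 48 h at 32 °C, then OD read at 630 nm. MIC95 is the lowest concentration giving 95% growth inhibition versus untreated control. Mean of two independent experiments, each run in triplicate.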

In the next test the test system is Debaryomyces hansenii. In words: Antifungal activity against Candida famata VKMY-9 assessed as growth inhibition after 48 hrs by broth microdilution method. The following applies: VKMY-9, 48 h. Type of test: functional. The method, boiled down: as §1
The subject of test [2] is Candida albicans. In words: Antifungal activity against Candida albicans SC5314 ATCC MYA-2876 assessed as growth inhibition after 48 hrs by broth microdilution method. The note with it: SC5314 ATCC MYA-2876, 48 h. Type of test: functional. The method, boiled down:
as §1

Test [3] concerns Meyerozyma guilliermondii. Briefly: Antifungal activity against Candida guilliermondii ATCC 6260 assessed as growth inhibition after 48 hrs by broth microdilution method. Type of test: functional. The note with it: ATCC 6260, 48 h. The method, boiled down:
as §1

The test system of another test is Nakaseomyces glabratus. Briefly: Antifungal activity against Candida glabrata ATCC 90030 assessed as growth inhibition after 48 hrs by broth microdilution method. Type of test: functional. The note with it: ATCC 90030, 48 h. The method, boiled down:
as §1

For another test, the system named is Clavispora lusitaniae. In words: Antifungal activity against Candida lusitaniae CBS 6936 assessed as growth inhibition after 48 hrs by broth microdilution method. Type of test: functional. The note with it: CBS 6936, 48 h. The method, boiled down:
as §1

Another test has as its system Candida dubliniensis. Briefly: Antifungal activity against Candida dubliniensis ATCC MYA-646 assessed as growth inhibition after 48 hrs by broth microdilution method. Type of test: functional. The following applies: ATCC MYA-646, 48 h. The method, boiled down:
as §1

The subject of test [4] is Candida tropicalis. Briefly: Antifungal activity against Candida tropicalis ATCC MYA-3404/T1 assessed as growth inhibition at 300 ug/ml after 48 hrs by broth microdilution method. Type of test: functional, organism-based. The method, boiled down: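 Broth microdilution per CLSI, serial 2-fold dilutions in RPMI AutoMod medium; inoculum 0.5 McFarland (10^6 cfu/mL). Incubation 48 h at 32 °C, OD 630 nm read; activity judged against untreated control, MIC95 being lowest concentration giving 95% growth inhibition; 300 μg/mL highest concentration tested. Two independent experiments, each in triplicate; mean values.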

For the next test, the system named is Kluyveromyces marxianus. Briefly: Antifungal activity against Candida kefyr clinical isolate assessed as growth inhibition after 48 hrs by broth microdilution method. Type of test: functional. The method, boiled down:
as §1

The subject of the next test is Candida parapsilosis. In words: Antifungal activity against Candida parapsilosis ATCC 22019 assessed as growth inhibition after 48 hrs by broth microdilution method. Type of test: functional. The note with it: Lodderomyces parapsilosis, ATCC 22019, 48 h. The method, boiled down:
as §1

Another test deals with [Candida] inconspicua. Briefly: Antifungal activity against Candida inconspicua clinical isolate assessed as growth inhibition after 48 hrs by broth microdilution method. Type of test: functional. The following applies: Pichia inconspicua. The method, boiled down: as §1
For another test, the system named is Pichia norvegensis. In words: Antifungal activity against Candida norvegensis clinical isolate assessed as growth inhibition after 48 hrs by broth microdilution method. Type of test: functional. The method, boiled down:
as §1

The subject of test [5] is Candida tropicalis. Briefly: Antifungal activity against Candida tropicalis ATCC MYA-3404/T1 assessed as growth inhibition after 48 hrs by broth microdilution method. The note with it: ATCC MYA-3404/T1, 48 h. Type of test: functional. The method, boiled down:
as §1

In test [6] the test system is Candida albicans. Briefly: Antifungal activity against Candida albicans SC5314 ATCC MYA-2876 assessed as inhibition of hyphal formation at 14 ug/ml after 48 hrs by microscopy. Type of test: functional, organism-based. The method, boiled down:
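Yeast-to-hyphae transition of SC5314 examined after 48 h at 32 °C in RPMI medium. Cells exposed to 7, 14 or 28 μg/mL alongside untreated control cells. Hyphal formation assessed by comparing cell morphology between treated and control cultures.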

Each structure is given as a SMILES string. Converted amounts (≈) assume the structure as drawn. The source made the active and inactive calls. No cut-off for these calls is given here.

`CC(=O)Oc1cc(/C=C/c2ccc(O)cc2)cc(OC(C)=O)c1`: the “growth inhibition (GI)” value in the test with Candida albicans [1] is “inactive”.
Take `Oc1ccc(/C=C/c2cc(O)cc(O)c2)cc1`: the “growth inhibition (GI)” value in the test on Candida albicans [1] was “inactive”.
On the same count and under the same terms, with `CC(=O)Oc1ccc(/C=C/c2cc(OC(C)=O)cc3c2[C@H](c2cc(OC(C)=O)cc(OC(C)=O)c2)[C@@H](c2ccc(OC(C)=O)cc2)O3)cc1` the entry was “inactive”.
Regarding `Oc1ccc([C@H]2Oc3ccc(/C=C/c4cc(O)cc5c4[C@@H](c4cc(O)cc(O)c4)[C@H](c4ccc(O)cc4)O5)cc3[C@@H]2c2cc(O)cc3c2[C@H](c2cc(O)cc(O)c2)[C@@H](c2ccc(O)cc2)O3)cc1` (mixture of isomers), the MIC95 in the test with Pichia kudriavzevii was 300 µg/mL; with Debaryomyces hansenii, 18 µg/mL; in the test on Candida albicans [2] it was 300 µg/mL; in [3], 150 µg/mL; in the test with Nakaseomyces glabratus, 300 µg/mL; with Clavispora lusitaniae it was 300 µg/mL. The MIC95 worked out at 150 µg/mL in the test with Candida dubliniensis; 150 µg/mL with Kluyveromyces marxianus; 300 µg/mL in the test on Candida parapsilosis; 300 µg/mL in test [Candida] inconspicua; 300 µg/mL with Pichia norvegensis. In addition, in the test on Candida tropicalis [4], the “growth inhibition (GI)” value was “inactive”.
Take `COc1cc(O)cc(/C=C/c2ccc(O)cc2)c1`: the MIC95 in the test on Pichia kudriavzevii is 300 µg/mL (≈ 1240 µM); in the test with Debaryomyces hansenii, 18 µg/mL (≈ 74.3 µM); in the test on Candida albicans [2], 300 µg/mL (≈ 1240 µM); in test [3], 150 µg/mL (≈ 619 µM); with Nakaseomyces glabratus, 300 µg/mL (≈ 1240 µM); in the test on Clavispora lusitaniae, 300 µg/mL (≈ 1240 µM). The MIC95 in the test with Candida dubliniensis stood at 150 µg/mL (≈ 619 µM); in the test with Kluyveromyces marxianus it was 150 µg/mL (≈ 619 µM); with Candida parapsilosis it was 300 µg/mL (≈ 1240 µM); in [Candida] inconspicua, 300 µg/mL (≈ 1240 µM); in the test on Pichia norvegensis, 300 µg/mL (≈ 1240 µM). Besides, in the test with Candida tropicalis [4], the “growth inhibition (GI)” value was “inactive”.
For `Nc1nc(=O)[nH]cc1F` [FLUCYTOSINE], the MIC95 with Pichia kudriavzevii is 4 µg/mL (≈ 31 µM); with Debaryomyces hansenii it was 2 µg/mL (≈ 15.5 µM); in the test on Candida albicans [2], 2 µg/mL (≈ 15.5 µM); in test [3], 2 µg/mL (≈ 15.5 µM); in the test on Nakaseomyces glabratus, 4 µg/mL (≈ 31 µM); in the test with Clavispora lusitaniae it was 2 µg/mL (≈ 15.5 µM). In addition, the MIC95 stood at 2 µg/mL (≈ 15.5 µM) with Candida dubliniensis; 4 µg/mL (≈ 31 µM) in the test on Kluyveromyces marxianus; 4 µg/mL (≈ 31 µM) with Candida tropicalis [5]; 4 µg/mL (≈ 31 µM) with Candida parapsilosis; 4 µg/mL (≈ 31 µM) in test [Candida] inconspicua; 4 µg/mL (≈ 31 µM) with Pichia norvegensis.
In the case of `OC[C@H]1O[C@@H](Oc2cc(O)cc(/C=C/c3ccc(O)cc3)c2)[C@H](O)[C@@H](O)[C@@H]1O`, in the test on Candida albicans [1], the “growth inhibition (GI)” value was “inactive”.
For `CC(=O)Oc1cc(O)cc(/C=C/c2ccc(O)cc2)c1`, the “growth inhibition (GI)” value with Candida albicans [1] is “inactive”.
`COc1cc(/C=C/c2ccc(O)cc2)cc(OC)c1` [PTEROSTILBENE]: the MIC95 in the test on Pichia kudriavzevii turned out to be 28 µg/mL (≈ 109 µM); in the test with Debaryomyces hansenii it was 7 µg/mL (≈ 27.3 µM); with Candida albicans [2], 28 µg/mL (≈ 109 µM); in test [3], 7 µg/mL (≈ 27.3 µM); with Nakaseomyces glabratus, 28 µg/mL (≈ 109 µM); with Clavispora lusitaniae it was 28 µg/mL (≈ 109 µM). Moreover, the MIC95 with Candida dubliniensis came to 14 µg/mL (≈ 54.6 µM); in the test on Kluyveromyces marxianus it was 14 µg/mL (≈ 54.6 µM); in the test on Candida tropicalis [5], 28 µg/mL (≈ 109 µM); with Candida parapsilosis, 14 µg/mL (≈ 54.6 µM); in test [Candida] inconspicua it was 28 µg/mL (≈ 109 µM); in the test on Pichia norvegensis, 28 µg/mL (≈ 109 µM). Further, the inhibition entry in the test with Candida albicans [6] was “Active”.
For `Oc1ccc(/C=C/c2cc(O)cc3c2[C@H](c2cc(O)cc(O)c2)[C@@H](c2ccc(O)cc2)O3)cc1` (relative stereo), the “growth inhibition (GI)” value with Candida albicans [1] is “inactive”.
For `CC(=O)Oc1ccc(/C=C/c2cc(OC(C)=O)cc(OC(C)=O)c2)cc1`, in the test with Candida albicans [1], the “growth inhibition (GI)” value is “inactive”.
For `COc1ccc(/C=C/c2cc(OC)cc(OC)c2)cc1`, the “growth inhibition (GI)” value in the test on Candida albicans [1] was “inactive”.
As for `COc1ccc(/C=C/c2cc(OC)cc3c2[C@H](c2cc(OC)cc(OC)c2)[C@@H](c2ccc(OC)cc2)O3)cc1` (relative stereo), in the test on Candida albicans [1], the “growth inhibition (GI)” value was “inactive”.
Same read-out and setting: with `CC(=O)Oc1ccc(/C=C/c2cc(O)cc(OC(C)=O)c2)cc1` the entry was “inactive”.
For `COc1ccc(/C=C/c2cc(O)cc(OC)c2)cc1`, the MIC95 in the test with Pichia kudriavzevii was determined as 37 µg/mL (≈ 144 µM); in the test with Debaryomyces hansenii, 9 µg/mL (≈ 35.1 µM); in the test on Candida albicans [2], 37 µg/mL (≈ 144 µM); in [3] it was 18 µg/mL (≈ 70.2 µM); in the test with Nakaseomyces glabratus it was 37 µg/mL (≈ 144 µM); in the test on Clavispora lusitaniae, 37 µg/mL (≈ 144 µM). Further, the MIC95 amounted to 18 µg/mL (≈ 70.2 µM) with Candida dubliniensis; 18 µg/mL (≈ 70.2 µM) in the test with Kluyveromyces marxianus; 27 µg/mL (≈ 105 µM) in the test on Candida tropicalis [5]; 18 µg/mL (≈ 70.2 µM) in the test with Candida parapsilosis; 37 µg/mL (≈ 144 µM) in test [Candida] inconspicua; 37 µg/mL (≈ 144 µM) in the test with Pichia norvegensis.
On to `Oc1ccc([C@H]2c3c(O)cc(O)cc3[C@H]3c4c(cc(O)cc4[C@@H]2O)O[C@@H]3c2ccc(O)cc2)cc1`, for which, in the test with Candida albicans [1], the “growth inhibition (GI)” value was “inactive”.
With `COc1ccc(/C=C/c2cc(O)cc(O)c2)cc1` [RESVERATROL 4'-METHYL ETHER], the MIC95 was found to be 150 µg/mL (≈ 619 µM) in the test on Pichia kudriavzevii; 18 µg/mL (≈ 74.3 µM) with Debaryomyces hansenii; 150 µg/mL (≈ 619 µM) in the test on Candida albicans [2]; 150 µg/mL (≈ 619 µM) in test [3]; 150 µg/mL (≈ 619 µM) in the test with Nakaseomyces glabratus; 300 µg/mL (≈ 1240 µM) with Clavispora lusitaniae. Besides, the MIC95 in the test with Candida dubliniensis worked out at 150 µg/mL (≈ 619 µM); with Kluyveromyces marxianus, 150 µg/mL (≈ 619 µM); in the test with Candida tropicalis [5], 300 µg/mL (≈ 1240 µM); with Candida parapsilosis, 300 µg/mL (≈ 1240 µM); in [Candida] inconspicua, 300 µg/mL (≈ 1240 µM); in the test with Pichia norvegensis, 75 µg/mL (≈ 310 µM).
